Experiments:
[1] = target: T1, human Golgi α-mannosidase II (α-hGMII) (Homo sapiens, UniProt Q16706); assay: 4-MU-based enzyme inhibition study, wild-type α-hGMII; assay type: biochemical; settings: SI = (α-hLM Ki)/(α-hGMII Ki), Man-α-4MU substrate
T1 sequence (Q16706 1-1144): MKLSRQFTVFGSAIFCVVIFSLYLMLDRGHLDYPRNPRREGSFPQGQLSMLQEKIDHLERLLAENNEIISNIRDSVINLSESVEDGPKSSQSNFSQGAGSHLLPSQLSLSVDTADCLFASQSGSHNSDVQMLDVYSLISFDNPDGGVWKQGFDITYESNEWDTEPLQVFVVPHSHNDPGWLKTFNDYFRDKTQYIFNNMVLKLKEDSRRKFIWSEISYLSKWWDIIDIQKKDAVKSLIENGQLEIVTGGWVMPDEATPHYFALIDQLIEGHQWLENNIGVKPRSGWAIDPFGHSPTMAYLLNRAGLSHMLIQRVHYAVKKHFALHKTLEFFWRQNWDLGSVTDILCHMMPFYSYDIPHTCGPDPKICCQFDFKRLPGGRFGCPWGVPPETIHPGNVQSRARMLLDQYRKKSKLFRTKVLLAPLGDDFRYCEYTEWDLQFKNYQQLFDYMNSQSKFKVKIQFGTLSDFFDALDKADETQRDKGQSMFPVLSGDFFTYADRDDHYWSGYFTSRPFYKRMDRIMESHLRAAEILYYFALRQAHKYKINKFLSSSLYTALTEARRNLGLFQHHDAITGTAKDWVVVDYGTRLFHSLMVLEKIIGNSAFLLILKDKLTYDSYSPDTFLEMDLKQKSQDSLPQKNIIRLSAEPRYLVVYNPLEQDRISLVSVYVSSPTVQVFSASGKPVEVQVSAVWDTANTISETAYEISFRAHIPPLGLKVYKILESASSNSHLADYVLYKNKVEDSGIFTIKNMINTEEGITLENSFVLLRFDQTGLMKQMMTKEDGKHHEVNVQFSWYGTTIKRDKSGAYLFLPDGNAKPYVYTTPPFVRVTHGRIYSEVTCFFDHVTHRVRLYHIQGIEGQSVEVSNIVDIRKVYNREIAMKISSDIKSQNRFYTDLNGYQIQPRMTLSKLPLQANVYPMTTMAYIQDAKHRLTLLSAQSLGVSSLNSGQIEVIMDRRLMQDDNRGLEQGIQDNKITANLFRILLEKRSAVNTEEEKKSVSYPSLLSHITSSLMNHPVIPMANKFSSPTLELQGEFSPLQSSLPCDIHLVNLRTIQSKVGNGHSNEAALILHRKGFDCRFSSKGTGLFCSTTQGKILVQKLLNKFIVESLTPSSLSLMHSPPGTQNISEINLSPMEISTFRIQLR

α-hGMII = target: T2, α-hGMII (Homo sapiens, UniProt Q16706); assay: Glycan-based; assay type: biochemical; settings: SI = (α-hLM IC50)/(α-hGMII IC50), oligosaccharide substrates
T2 sequence (Q16706 1-1144): T1 sequence (Q16706 1-1144)
Procedure, shortened: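 The substrate for human Golgi α-mannosidase II was 2-aminobenzamide-labelled GlcNAcMan5GlcNAc2 (GlcNAcMan5-2AB), with LNnT-2AB as internal standard. Enzyme, substrate and test compound (0, 0.3, 0.1, 0.03 μM) were incubated 24 h at 37 °C. Remaining substrate was measured by UPLC fluorescence as the peak area ratio of substrate to internal standard. Ki was taken from a Lineweaver–Burk plot. SI used lysosomal α-mannosidase IC50, run the same way with Man5-2AB substrate and NA2-2AB standard.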

[2] = tested on: human normal fibroblast (08C0015); assay: Cell based selectivity assay; settings: 08C0015, 24 h treatment
Huh7 xenograft tumors = assay: Mice xenograft model of HCC; assay type: in vivo, NOD-SCID mice; settings: 30 mg kg−1 ip. twice a week
Serum biochemistry assay = assay type: in vivo, NOD-SCID mice; settings: 30 mg kg−1 ip. twice a week
Procedure, shortened: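 Huh7 cells (5 × 106) implanted subcutaneously into left and right flanks of NOD-SCID mice. From day 7 after inoculation, test compound or reference drug given ip at 30 mg kg−1 twice a week for 34 days; bodyweight monitored. Serum AST, ALT, total bilirubin, creatinine and BUN measured for hepatorenal toxicity; significance set at P < 0.05.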

| SMILES | SI: selectivity index [1] | SI: selectivity index (glycan based) (α-hGMII) | increase of relative intensity of overall Man2-9GlcNAc compared to the control group [2] | signs of harm / body weight during treatment (Huh7 xenograft tumors) | tumor growth compared to the control (Huh7 xenograft tumors; P < 0.05) | side effects (hepatotoxicity and nephrotoxicity) (Serum biochemistry assay) |
| --- | --- | --- | --- | --- | --- | --- |
| O[C@H]1[C@H]2[C@H](O)CCCN2C[C@H]1O [sw, swainsonine] | 4.6 | 5 | about 5 fold | – | – | – |
| CNC(=O)c1cc(Oc2ccc(NC(=O)Nc3ccc(Cl)c(C(F)(F)F)c3)cc2)ccn1 [Sorafenib, sorafenib] | – | – | – | neither mice injected with 8b-3 nor sorafenib exhibited signs of harm or decreased body weight | significant reduction in tumor growth | no serious side effects including hepatotoxicity and nephrotoxicity were observed |

Reference: paper PMC9159088 (Chemical Science, 2022)
